Measurements taken from ChEMBL document CHEMBL4400513, “Aurone derivatives as promising antibacterial agents against resistant Gram-positive pathogens” (Eur J Med Chem, 2019).
Converted amounts (≈) assume the structure as drawn. The source made the active and inactive calls. The calls are words filed in the database; no cut-off is given here.

Tests used:
[1] = test system: Mycolicibacterium smegmatis; experiment: Bactericidal activity against Mycobacterium smegmatis in anaerobic condition; type: functional, organism-based
Summary of the method: (§1)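 From the MIC plates, 10 µL from each well without growth was streaked onto agar suited to the organism and incubated under that organism's growth conditions. Colonies were then counted; MBC = lowest concentration allowing ≤1 colony, i.e. killing 99.9% of bacteria.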

Cutibacterium acnes = experiment: Antimicrobial activity against Propionibacterium acnes after 18 to 24 hrs in aerobic condition by two-fold serial dilutions method; type: functional
Stachybotrys chartarum [2] = experiment: Fungicidal activity against Stachybotrys chartarum; type: functional, organism-based
Summary of the method: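 Filamentous fungi grown on potato dextrose agar and tested in RPMI medium with two-fold serial dilutions (0–500 µM, 0.2% DMSO final). Plates held at room temperature for 2 to 5 days, then OD600 read; MIC taken as the lowest concentration with no visible growth. The fungicidal endpoint is ≤1 colony after streaking 10 µL of no-growth wells on agar. n = 3.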

Lactococcus lactis = experiment: Antimicrobial activity against Lactococcus lactis after 18 to 24 hrs in aerobic condition by two-fold serial dilutions method; type: functional
Summary of the method: (§2)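 Colonies grown overnight (~16 h) in Mueller-Hinton broth at 37 °C, 200 rpm, diluted 1/100 and grown to log phase (OD600 ~0.6), then diluted to ~10^5 bacteria/mL. Exposed to 0 to 500 µM in 1:2 series (0.2% DMSO final control), aerobic, 37 °C, 18–24 h. OD600 read; MIC = lowest concentration without visible growth; n = 3.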

Salmonella enterica = experiment: Bactericidal activity against Salmonella enterica in aerobic condition; type: functional, organism-based
Summary of the method: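 MH broth; log-phase bacteria (OD600 ~0.6) diluted to ~10^5 bacteria/mL and exposed to two-fold serial dilutions (0–500 µM; 0.2% DMSO final as vehicle control) at 37 °C, aerobic, 18–24 h. MIC is the lowest concentration preventing visible growth (OD600). MBC is found by streaking 10 µL from no-growth wells onto agar; the MBC is the concentration where ≤1 colony grew. n = 3.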

Vibrio alginolyticus = experiment: Antimicrobial activity against Vibrio alginolyticus after 18 to 24 hrs in aerobic condition by two-fold serial dilutions method; type: functional; summary of the method: as §2
Aspergillus ochraceus = experiment: Antifungal activity against Aspergillus ochraceus after 2 to 5 days by two-fold serial dilutions method; type: functional
Summary of the method: (§3)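 Broth two-fold serial dilution MIC, 0 to 500 µM (1:2 steps), from 200 mM DMSO stocks; 0.2% DMSO final as vehicle control. Inoculum about 10^5 cells/mL. Strains maintained on potato dextrose agar and in RPMI medium. Plates held at room temperature for 2 to 5 days, OD600 read; MIC = lowest concentration preventing visible growth; independent triplicate.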

[3] = test system: Bacteroides thetaiotaomicron; experiment: Bactericidal activity against Bacteroides thetaiotaomicron in anaerobic condition; type: functional, organism-based; summary of the method: as §1
Klebsiella variicola = experiment: Antimicrobial activity against Klebsiella variicola after 18 to 24 hrs in aerobic condition by two-fold serial dilutions method; type: functional; summary of the method: as §2
Stachybotrys chartarum [4] = experiment: Antifungal activity against Stachybotrys chartarum after 2 to 5 days by two-fold serial dilutions method; type: functional; summary of the method: as §3
Candida albicans = experiment: Antifungal activity against Candida albicans after 2 to 5 days by two-fold serial dilutions method; type: functional
Escherichia coli [5] = experiment: Bactericidal activity against Escherichia coli MRS in aerobic condition; type: functional, organism-based; summary of the method: as §1
Blautia producta = experiment: Bactericidal activity against Clostridium coccoides in anaerobic condition; type: functional, organism-based; summary of the method: as §1
Acinetobacter baumannii = experiment: Bactericidal activity against Acinetobacter baumannii in aerobic condition; type: functional, organism-based; summary of the method: as §1
Enterococcus faecalis [6] = experiment: Bactericidal activity against Enterococcus faecalis in anaerobic condition; type: functional, organism-based; summary of the method: as §1
Enterococcus faecalis [7] = experiment: Antimicrobial activity against Enterococcus faecalis after 18 to 24 hrs in anaerobic condition by two-fold serial dilutions method; type: functional
Summary of the method: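 BHI preculture at 37 °C brought to log phase (OD600 ~0.6), then ~10^5 bacteria/mL exposed to 0 to 500 µM (1:2 dilutions, 0.2% DMSO final control). Anaerobic conditions from a gas-pack system, 37 °C, 18–24 h. OD600 read; MIC = lowest concentration with no visible growth; n = 3.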

Escherichia coli [8] = experiment: Bactericidal activity against Escherichia coli […] K88 in aerobic condition; type: functional, organism-based
Clostridioides difficile = experiment: Bactericidal activity against Clostridium difficile in anaerobic condition; type: functional, organism-based; summary of the method: as §1
Helicobacter pylori = experiment: Bactericidal activity against Helicobacter pylori in anaerobic condition; type: functional, organism-based; summary of the method: as §1
[9] = test system: Bacteroides thetaiotaomicron; experiment: Antimicrobial activity against Bacteroides thetaiotaomicron after 18 to 24 hrs in anaerobic condition by two-fold serial dilutions method; type: functional
Summary of the method: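 Precultures in BHI broth at 37 °C in an anaerobic cabinet, grown to log phase (OD600 ~0.6), then seeded at ~10^5 bacteria/mL. Two-fold dilutions from 0 to 500 µM, 0.2% DMSO final as control. Plates incubated anaerobically at 37 °C for 18–24 h, OD600 read; MIC = lowest concentration giving no visible growth; independent triplicate.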

Aspergillus niger = experiment: Antifungal activity against Aspergillus niger after 48 hrs by two-fold serial dilutions method; type: functional
Summary of the method: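 Two-fold serial dilution MIC, 0 to 500 µM, from 200 mM DMSO stocks; 0.2% DMSO final as vehicle control. Inoculum about 10^5 cells/mL. Organism maintained on potato dextrose agar and in RPMI. Plates incubated 48 h at 35 °C, then OD600 read; MIC taken as lowest concentration with no visible growth; n = 3 independent runs.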

Escherichia coli [10] = experiment: Antimicrobial activity against Escherichia coli after 18 to 24 hrs in aerobic condition by two-fold serial dilutions method; type: functional; summary of the method: as §2
Klebsiella pneumoniae = experiment: Antimicrobial activity against Klebsiella pneumoniae after 18 to 24 hrs in aerobic condition by two-fold serial dilutions method; type: functional; summary of the method: as §2
[11] = Therapeutic index, ratio of IC50 for human IMR90 cells to MIC for Clostridium perfringens; type: toxicity; conditions: read-out: TI
Summary of the method: (§4)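 IC50 measured on confluent normal human BEAS-2B or IMR-90 cells (DMEM, 10% FCS) after 48 h exposure with DMSO 0.2% as control. Resazurin read after 4 h (ex 530/em 590 nm), normalised to DMSO-treated cells. Index obtained by comparing this IC50 with the bacterial MIC.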

[12] = Therapeutic index, ratio of IC50 for human BEAS2B cells to MIC for methicillin-resistant Staphylococcus aureus; type: toxicity; conditions: read-out: TI; summary of the method: as §4

SMILES | Activity [1] | MIC (Cutibacterium acnes) | Activity (Stachybotrys chartarum [2]) | MIC (Lactococcus lactis) | Activity (Salmonella enterica) | MIC (Vibrio alginolyticus) | MIC (Aspergillus ochraceus) | Activity [3] | MIC (Klebsiella variicola) | MIC (Stachybotrys chartarum [4]) | MIC (Candida albicans) | Activity (Escherichia coli [5]) | Activity (Blautia producta) | Activity (Acinetobacter baumannii) | Activity (Enterococcus faecalis [6]) | MIC (Enterococcus faecalis [7]) | Activity (Escherichia coli [8]) | Activity (Clostridioides difficile) | Activity (Helicobacter pylori) | MIC [9] | further results
O=C1/C(=C/c2ccccc2)Oc2cc(O)cc(O)c21 | Active | 31.2 µM (≈ 7.95 µg/mL) | Active | 15.6 µM (≈ 3.97 µg/mL) | Active | 31.2 µM (≈ 7.95 µg/mL) | > 500 µM | Active | > 500 µM | > 500 µM | > 500 µM | Active | Active | Active | Active | 15.6 µM (≈ 3.97 µg/mL) | Active | Active | Active | > 500 µM | MIC (Aspergillus niger): 62.5 µM (≈ 15.9 µg/mL); MIC (Escherichia coli [10]): > 500 µM; MIC (Klebsiella pneumoniae): > 500 µM; selectivity ratio [11]: 32
COc1cc(/C=C2\Oc3cc(O)cc(O)c3C2=O)ccc1OCc1ccccc1 | Active | 31.2 µM (≈ 12.2 µg/mL) | Active | 31.2 µM (≈ 12.2 µg/mL) | Active | 3.9 µM (≈ 1.52 µg/mL) | > 500 µM | Active | > 500 µM | > 500 µM | 125 µM (≈ 48.8 µg/mL) | Active | Active | Active | Active | 15.6 to 31.2 µM (≈ 6.09 to 12.2 µg/mL) | Active | Active | Active | > 500 µM | MIC (Aspergillus niger): > 500 µM; MIC (Escherichia coli [10]): > 500 µM; MIC (Klebsiella pneumoniae): > 500 µM
O=C1/C(=C/c2ccc(F)cc2)Oc2cc(O)cc(O)c21 | Active | 31.2 µM (≈ 8.51 µg/mL) | Active | 15.6 µM (≈ 4.25 µg/mL) | Active | 125 µM (≈ 34 µg/mL) | > 500 µM | Active | > 500 µM | > 500 µM | > 500 µM | Active | Active | Active | Active | 125 to 250 µM (≈ 34 to 68.1 µg/mL) | Active | Active | Active | > 500 µM | selectivity ratio [12]: 76; MIC (Aspergillus niger): > 500 µM; MIC (Escherichia coli [10]): > 500 µM; MIC (Klebsiella pneumoniae): > 500 µM
